Results from different studies.
Compare with care: the assays were run in different laboratories.
Target: Phosphatidylinositol 4-kinase beta (PI4KB, Homo sapiens, UniProt Q9UBF8)

| SMILES | assay | setting | remaining binding |
| --- | --- | --- | --- |
| CN(C)c1ncc(F)c(-c2cnn3ncccc23)n1 | binding | 1 µM | 100% |
| CN(C)C(=O)Cn1cc(-c2nc([C@@](C)(c3ccc(-c4cnc(N)nc4)cc3)C3CC3)no2)cn1 | cell-free assay, competition with immobilised ligand | 1 µM | 92% |
| Cc1cnc(Nc2ccc(C(=O)N3CCC(N4CCCC4)CC3)cc2)nc1-c1cc2ccccc2s1 | binding, competition with immobilised ligand | 1 µM | 77% |
| C[C@@H]1CCN(c2nccc(-c3cnn4ncccc34)n2)C1 | binding | 1 µM | 20% |
| O=C(c1ccc(Nc2ncc(Cl)c(-c3ccc(Cl)s3)n2)cc1)N1CCC(N2CCCC2)CC1 | binding, competition with immobilised ligand | 1 µM | 100% |
| COc1cnc(Nc2cccc(S(N)(=O)=O)c2)nc1N1CCN(c2ccccc2)C(=O)C1 | binding, competition with immobilised ligand | 1 µM | 13% |
| C=CC(=O)N1CCC(C(=O)NCC(=O)N2CCN(c3nc(-c4cnc(N)nc4C(F)F)nc(N4CCOCC4)n3)CC2)CC1 | binding, competition with immobilised ligand | 1 µM | 100% |
| CNC(=O)[C@@H]1CC[C@@H](n2c(-c3ccc4cnccc4c3)nc3ccc(C(=O)NCc4cccc(C(N)=O)c4)cc32)C1 | binding, competition with immobilised ligand | 1 µM | 96% |
| N[C@@H]1CCN(c2nccc(-c3cnn4ncccc34)n2)C1 | binding | 1 µM | 80% |
| O=C(NCCCN1CCOCC1)c1ccc(Nc2nccc(-c3cc4ccccc4s3)n2)cc1 | binding, competition with immobilised ligand | 1 µM | 45% |
| CSc1cccnc1N1CCN(Cc2nc3ccccc3[nH]2)CC1 | cell-free assay, competition with immobilised ligand | 1 µM | 73% |
| CCN1CCN(Cc2ccc(C(=O)Nc3ccc(C)c(Oc4ccc5c(c4)CC(=O)N5)c3)cc2C(F)(F)F)CC1 | binding, competition with immobilised ligand | 1 µM | 100% |
| O=C(N1CCS(=O)(=O)CC1)N1C[C@H](c2ccc(OC(F)(F)F)cc2)C[C@H](c2nc(C3CC3)no2)C1 | cell-free assay, competition with immobilised ligand | 1 µM | 100% |
| CN(c1nccc(-c2cnn3ncccc23)n1)C1CC1 | binding | 1 µM | 100% |
| CCOC(=O)c1cc2cc(-c3cc(C(=O)NCc4ccc(C(=O)O)cc4)nn3C)ccc2[nH]1 | cell-free assay, competition with immobilised ligand | 0.1 µM | 79% |
| O=C(Nc1c[nH]nc1C(=O)NC1CCNCC1)c1cc(F)cc(F)c1 | binding, competition with immobilised ligand | 1 µM | 100% |
| CN(C)c1nccc(-c2cnn3ncccc23)n1 | binding | 1 µM | 58% |
| Cc1c(C(=O)O)cc(-c2ccc(C3CCNCC3)cc2)c2ccc(-c3ccc(C(F)(F)F)cc3)cc12 | cell-free assay, competition with immobilised ligand | 1 µM | 100% |
| CN(CCCC(F)(F)F)c1nccc(-c2cnn3ncccc23)n1 | binding | 1 µM | 100% |
| CNCc1ccccc1-c1csc([C@@H](C)Nc2nc(C)nc3cc(OC)c(OC)cc23)c1 | cell-free assay, competition with immobilised ligand | 1 µM | 82% |
| COc1ccnn2ncc(-c3ccnc(N(C)C)n3)c12 | binding | 1 µM | 65% |
| Nc1c(C(=O)NCc2ccc(C(=O)NCCCC3CCCCC3)cc2)cnn1-c1ccccc1 | cell-free assay, competition with immobilised ligand | 0.1 µM | 100% |
